Values after ≈ are worked out from the molar mass of the structure shown.
Assays:
[1] = tested on: Trypanosoma brucei gambiense; assay: Anti-trypanosomal activity against Trypanosoma brucei gambiense Feo bloodstream forms assessed as inhibition of parasite growth rate at 1 ug/mL after 72 hrs by resazurin assay; type: functional; conditions: read-out: GI
In short: (§1)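 Fixed-concentration screen of bloodstream-form Feo parasites, 10⁴ cells per well, cultured in HMI9 with 10% FCS at 37 °C, 5% CO2. Most compounds tested at 50, 10 and 1; some at 100, 20 and 2. Growth measured by resazurin fluorescence at 530 nm. Percent inhibition calculated against untreated wells.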

[2] = tested on: Trypanosoma brucei gambiense; assay: Anti-trypanosomal activity against Trypanosoma brucei gambiense Feo bloodstream forms assessed as inhibition of parasite growth rate after 72 hrs by resazurin assay; type: functional, organism-based
In short: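 Bloodstream-form Feo parasites in HMI9 with 10% FCS, 37 °C, 5% CO2. Log-phase cells harvested at 3000 × g and used at once. 10⁴ cells per well, with or without inhibitor (stocks in DMSO). Resazurin added and fluorescence read at 530 nm. Inhibition taken against drug-free wells. IC50 from dose–response curves ranging down to 10 ng/ml. Mean ± SD of three independent experiments.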

[3] = tested on: Trypanosoma brucei gambiense; assay: Anti-trypanosomal activity against Trypanosoma brucei gambiense Feo bloodstream forms assessed as inhibition of parasite growth rate at 10 ug/mL after 72 hrs by resazurin assay; type: functional; conditions: read-out: GI; in short: as §1
[4] = tested on: Trypanosoma brucei gambiense; assay: Anti-trypanosomal activity against Trypanosoma brucei gambiense Feo bloodstream forms assessed as inhibition of parasite growth rate at 50 ug/mL after 72 hrs by resazurin assay; type: functional; conditions: read-out: GI; in short: as §1
[5] = Selectivity index, ratio of CC50 for rat L6 cells to IC50 for Trypanosoma brucei gambiense Feo; type: functional
In short: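 Computed as CC50 (L-6 cells, resazurin) divided by IC50 (T. b. gambiense Feo bloodstream forms, resazurin). Both values are means of three independent experiments.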

[6] = Cytotoxicity against rat L6 cells after 5 days by resazurin assay; type: cell-based
In short: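 Rat myoblast L-6 cells in RPMI with 25 mM HEPES pH 7.3 and 10% fetal calf serum, 37 °C, 5% CO2. Compounds from DMSO stocks, final DMSO below 1%. Controls received DMSO only. Viability by resazurin conversion, fluorescence at 530 nm excitation and 590 nm emission after a further 4 h. CC50 is the mean ± SD of three independent experiments.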

[7] = tested on: Trypanosoma brucei gambiense; assay: Potency index, ratio of IC50 for nifurtimox to IC50 for test compound against Trypanosoma brucei gambiense Feo bloodstream forms assessed as inhibition of parasite growth rate after 72 hrs by resazurin assay; type: functional
[8] = tested on: Trypanosoma cruzi; assay: Anti-trypanosomal activity against Trypanosoma cruzi Y; type: functional, organism-based
[9] = tested on: Trypanosoma brucei brucei; assay: Anti-trypanosomal activity against Trypanosoma brucei brucei; type: functional, organism-based
[10] = tested on: Trypanosoma brucei gambiense; assay: Anti-trypanosomal activity against Trypanosoma brucei gambiense Feo bloodstream forms assessed as inhibition of parasite growth rate at 20 ug/mL after 72 hrs by resazurin assay; type: functional; conditions: read-out: GI; in short: as §1
[11] = tested on: Trypanosoma brucei gambiense; assay: Anti-trypanosomal activity against Trypanosoma brucei gambiense Feo bloodstream forms assessed as inhibition of parasite growth rate at 2 ug/mL after 72 hrs by resazurin assay; type: functional; conditions: read-out: GI; in short: as §1
[12] = tested on: Trypanosoma brucei gambiense; assay: Anti-trypanosomal activity against Trypanosoma brucei gambiense Feo bloodstream forms assessed as inhibition of parasite growth rate at 100 ug/mL after 72 hrs by resazurin assay; type: functional; conditions: read-out: GI; in short: as §1
[13] = tested on: Trypanosoma brucei rhodesiense; assay: Anti-trypanosomal activity against Trypanosoma brucei rhodesiense; type: functional, organism-based

SMILES | inhibition of growth at 1 µg/mL [1] | IC50 [2] | inhibition of growth at 10 µg/mL [3] | inhibition of growth at 50 µg/mL [4] | also measured
CN(C)c1ccc(C2CC(c3ccccc3)=NN2/C=C2\SC(=S)NC2=O)cc1 (configuration not stated) | 30.2% | 10.5 µM | 76.2% | 74% | –
CN1C(=O)/C(=C/NCC(=O)N2N=C(c3ccc4ccccc4c3)CC2c2ccc(Cl)cc2)SC1=S (configuration not stated) | 52% | 2.1 µM | 86.9% | 93.5% | –
CC(=O)Oc1cccc(N2C(=O)/C(=C/N3N=C(c4ccccc4)CC3c3ccccc3O)SC2=S)c1 (configuration not stated) | 83.1% | 1.1 µM | 93.8% | 90.9% | Ratio CC50/IC50 [5]: 12.4; CC50 at 120 h [6]: 13.6 µM
CC(=O)Oc1cccc(N2C(=O)/C(=C/N3N=C(c4ccccc4)CC3c3ccc(Cl)cc3)SC2=S)c1 (configuration not stated) | 42.1% | 1.9 µM | 91.4% | 90.3% | –
COc1ccc(C2=NN(/C=C3\SC(=S)N(c4cccc(OC(C)=O)c4)C3=O)C(c3ccccc3O)C2)cc1 (configuration not stated) | 90.1% | 0.7 µM | 91.7% | 89.5% | Ratio IC50 [7]: 6; Ratio CC50/IC50 [5]: 57.1; CC50 at 120 h [6]: 40 µM
Cc1ccc(N2C(=O)/C(=C/N3N=C(c4ccccc4)CC3c3ccc(N(C)C)cc3)SC2=S)cc1 (configuration not stated) | 39.8% | > 20.1 µM | 51.9% | 5.8% | –
CC(=O)Oc1cccc(N2C(=O)/C(=C/N3N=C(c4ccccc4)CC3c3ccc(N(C)C)cc3)SC2=S)c1 (configuration not stated) | 53.1% | 1.2 µM | 84.9% | 81.6% | Ratio CC50/IC50 [5]: >153.6; CC50 at 120 h [6]: > 184 µM
COc1ccc(C2=NN(/C=C3\SC(=S)N(c4ccc(C)cc4)C3=O)C(c3ccc(Cl)cc3)C2)cc1 (configuration not stated) | 62.8% | 2.5 µM | 70.4% | 40.2% | –
COc1ccc(C2CC(c3ccccc3)=NN2/C=C2\SC(=S)N(c3cccc(OC(C)=O)c3)C2=O)cc1 (configuration not stated) | 79.3% | 10.8 µM | 97.5% | 97.2% | –
O=C1NC(=S)/C(=C/N2N=C(c3ccccc3)CC2c2ccccc2O)S1 (configuration not stated) | 61% | 3.5 µM | 93.3% | 85.8% | –
COc1ccc(C2CC(c3ccc4ccccc4c3)=NN2/C=C2\SC(=S)N(c3cccc(OC(C)=O)c3)C2=O)cc1 (configuration not stated) | 87.6% | 1.2 µM | 95.8% | 94.7% | Ratio CC50/IC50 [5]: >143.8; CC50 at 120 h [6]: > 172 µM
CCC1SC(N/N=C/CSc2ccccc2)=NC1=O (configuration not stated) | – | – | – | – | IC50 [8]: 0.3 µM
CN1C(=O)/C(=C/NCC(=O)N2N=C(c3ccc4ccccc4c3)CC2c2ccc(F)cc2)SC1=S (configuration not stated) | 46.6% | 1.5 µM | 94.8% | 95.6% | –
COc1ccc(C2=NN(/C=C3\SC(=S)N(Cc4ccco4)C3=O)C(c3ccc(OC)cc3)C2)cc1 (configuration not stated) | 38.7% | > 98.9 µM | 48.2% | 12.8% | –
COc1ccc(C2=NN(/C=C3\SC(=S)N(c4ccc(C)cc4)C3=O)C(c3ccc(OC)cc3)C2)cc1 (configuration not stated) | 44.5% | – | 55.5% | 23.1% | –
COc1ccc(C2CC(c3ccccc3)=NN2C2=NC(=O)S/C2=C\c2ccc([N+](=O)[O-])cc2)cc1 (configuration not stated) | – | – | – | – | IC50 [9]: 3.01 µg/mL (≈ 6.21 µM)

SMILES | inhibition of growth at 1 µg/mL [1] | IC50 [2] | inhibition of growth at 10 µg/mL [3] | inhibition of growth at 50 µg/mL [4] | also measured
Cc1ccc(N2C(=O)/C(=C/N3N=C(c4ccc5ccccc5c4)CC3c3ccc(Cl)cc3)SC2=S)cc1 (configuration not stated) | 27.6% | 21.7 µM | 59.4% | 41.7% | –
COc1ccc(C2CC(c3ccc4ccccc4c3)=NN2/C=C2\SC(=O)NC2=S)cc1 (configuration not stated) | 19.7% | 18.6 µM | 74.7% | 87.2% | –
O=C1/C(=C/N2N=C(c3ccc4ccccc4c3)CC2c2ccc(Cl)cc2)SC(=S)N1Cc1ccco1 (configuration not stated) | 29% | – | 45.3% | 59.6% | –
COc1ccc(C2CC(c3ccccc3)=NN2/C=C2\SC(=S)N(c3ccc(C)cc3)C2=O)cc1 (configuration not stated) | 52.5% | 1.5 µM | 69.2% | 17.8% | –
CN1C(=O)/C(=C/N2N=C(c3ccccc3)CC2c2ccc(Cl)cc2)SC1=S (configuration not stated) | – | – | – | – | inhibition of growth at 20 µg/mL [10]: 42%; inhibition of growth at 2 µg/mL [11]: 8.2%; inhibition of growth at 100 µg/mL [12]: 56%
COc1ccc(C2CC(c3ccccc3)=NN2/C=C2\SC(=S)N(Cc3ccco3)C2=O)cc1 (configuration not stated) | 37.9% | – | 67.3% | 46.6% | –
CC1CS(=O)(=O)CCN1/N=C/c1ccc([N+](=O)[O-])o1 (configuration not stated) [NIFURTIMOX] | – | 4.4 µM | – | – | Ratio CC50/IC50 [5]: 17.8; CC50 at 120 h [6]: 78.2 µM
CC1=NN(C2=NC(=O)CS2)C(c2ccccc2)C1 (configuration not stated) | – | – | – | – | IC50 [13]: 12 µg/mL (≈ 46.3 µM)
COc1ccc(C2CC(c3ccc4ccccc4c3)=NN2/C=C2\SC(=S)N(Cc3ccco3)C2=O)cc1 (configuration not stated) | 19.4% | – | 32.1% | 54.6% | –
O=C1NC(=S)S/C1=C\N1N=C(c2ccc3ccccc3c2)CC1c1ccc(F)cc1 (configuration not stated) | 19.9% | 13.2 µM | 85% | 85.4% | –
COc1ccc(C2CC(c3ccccc3)=NN2C(=O)CN/C=C2\SC(=S)N(C)C2=O)cc1 (configuration not stated) | 62.3% | 4.6 µM | 96.5% | 96.1% | –
CC(=O)Oc1cccc(N2C(=O)/C(=C/N3N=C(c4ccc5ccccc5c4)CC3c3ccc(Cl)cc3)SC2=S)c1 (configuration not stated) | 66.7% | 16.5 µM | 89.9% | 90.6% | –
COc1ccc(C2CC(c3ccc4ccccc4c3)=NN2/C=C2\SC(=S)N(C)C2=O)cc1 (configuration not stated) | 97.2% | 0.6 µM | 97.2% | 97.1% | Ratio IC50 [7]: 6; Ratio CC50/IC50 [5]: 292; CC50 at 120 h [6]: 175 µM
CN1C(=O)/C(=C/N2N=C(c3ccc4ccccc4c3)CC2c2ccc(Cl)cc2)SC1=S (configuration not stated) | 97.1% | > 1 µM | 97.2% | 97% | CC50 at 120 h [6]: 154 µM
COc1ccc(C2CC(c3ccccc3)=NN2/C=C2\SC(=S)NC2=O)cc1 (configuration not stated) | 21.9% | 14.7 µM | 92.3% | 91.5% | –

From ChEMBL document CHEMBL3351384, “Synthesis of pyrazoline-thiazolidinone hybrids with trypanocidal activity” (Eur J Med Chem, 2014)
